From PMC9924909 (Brain, 2022)
Entries after “also recorded” stand apart in the source; their conditions may differ.

What was measured:
[1] = Venglustat CSF pharmacokinetics, LEAP trial; format: in vivo, human; conditions: for CSF venglustat concentration, mean (SD): 10 patients (Patient 9 excluded); for CSF venglustat concentration, Patient 9: single patient with low exposure
Method in brief: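 CSF for drug levels collected pre-dose on Day 1 and 2–4 h post-dose at Weeks 4, 26 and 52 (reported as ~4 h), while on oral test compound 15 mg once daily. Concentrations summarised descriptively, with one patient excluded from summary statistics. Values below LLOQ entered as 0.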

ceramide = assay: Ceramide in CSF; format: in vivo, human; conditions: baseline and throughout the study
Method in brief: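 Exploratory CSF biomarkers quantified in CSF taken by lumbar puncture at baseline and Weeks 1, 4, 26 and 52. Adults with GD3 received oral test compound 15 mg once daily plus maintenance IV enzyme replacement for 52 weeks.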

adults with GD3 = assay: Vineland Adaptive Behavior Scale II; format: in vivo, human; conditions: over 1 year of venglustat treatment
CYP3A = conditions: no reference given; cited from earlier work

SMILES: CC(C)(NC(=O)O[C@@H]1CN2CCC1CC2)c1csc(-c2ccc(F)cc2)n1 [Venglustat]
- CSF venglustat concentration, mean (SD) ([1]; Week 4, ~4 h post-dose, 15 mg once daily): 6.63 (2.42) ng/ml
- CSF venglustat concentration, Patient 9 ([1]; Week 4): 3.05 ng/mL
- CSF venglustat concentration, mean (SD) ([1]; Week 26, ~4 h post-dose, 15 mg once daily): 6.77 (1.96) ng/ml
- CSF venglustat concentration, Patient 9 ([1]; Week 26): 1.77 ng/mL
- CSF venglustat concentration, mean (SD) ([1]; Week 52, ~4 h post-dose, 15 mg once daily): 6.14 (3.44) ng/ml
- CSF venglustat concentration, Patient 9 ([1]; Week 52): undetectable
- steady state reached (CSF) ([1]; mean CSF concentrations, Patient 9 excluded, 15 mg once daily): ≤ 4 Week
- crossing of the blood–brain barrier ([1]; venglustat detectable in CSF 4 h post dose over 1 year (excluding Patient 9)): crossed the blood–brain barrier
- ceramide concentrations in CSF (ceramide): within reference ranges
- Vineland II domain scores over time (adults with GD3): deteriorated in all domains; also recorded: All domains decreased in normative score
- metabolism by CYP3A (CYP3A): principally metabolized by the CYP3A cytochrome complex
